Experimental data of several laboratories.
Each line is one published result; the experiments were not run side by side.
CDK5: Cyclin-dependent kinase 5 (CDK5, Homo sapiens, UniProt Q00535)
CDK5 with p25: Cyclin-dependent kinase 5, with p25 (CDK5, Homo sapiens, UniProt Q00535)

Cc1ccc(NC(=O)c2ccnc(C(F)(F)F)c2)cc1-c1cc(OCCO)nc(N2CCOCC2)c1  remaining binding (CDK5; binding; competition with immobilised ligand; 1 µM): 95%
COc1ccc2oc(-c3ccc4nc(N)oc4c3)c/c(=N\c3ccccc3NC(=O)CCN)c2c1  remaining binding (CDK5 with p25; binding; 1 µM): 102%
COc1ccc2[nH]c3c4[nH]c5ccc(OC)cc5c4c4c(c3c2c1)C(=O)NC4=O  remaining binding (CDK5; binding; competition with immobilised ligand; 1 µM): 75%
CO[C@@H]1[C@H](N(C)C(=O)c2ccccc2)C[C@H]2O[C@]1(C)n1c3ccccc3c3c4c(c5c6ccccc6n2c5c31)C(=O)NC4  inhibition (CDK5; enzyme activity; inhibitor; 1 µM): 0%
CC(C)S(=O)(=O)c1ccc2nccc(Nc3ccc4sc(C5CCCC5)nc4c3)c2c1  activity vs control (CDK5 with p25; enzyme activity; inhibitor; 1 µM): 97.5%
C1=C/COCc2cc(ccc2OCCN2CCCC2)Nc2nccc(n2)-c2cccc(c2)COC/1  remaining binding (CDK5; binding; 0.1 µM): 100%
C[C@]1(O)CCCN(c2nc(Nc3ccc(S(=O)(=O)N[C@H]4CC[C@H](CN5CCN(c6ccc(C7CCC(=O)NC7=O)cc6F)CC5)CC4)cc3Cl)ncc2C(F)(F)F)C1 (stereo partly shown)  remaining binding (CDK5; binding; competition with immobilised ligand; 1 µM): 72%
CCCCC(=O)Nc1ccc(-c2ccc3ncn(CCC)c(=O)c3c2)cn1  remaining binding (CDK5; binding; competition with immobilised ligand; 0.5 µM): 78%
C[C@]1(O)CCCN(c2nc(Nc3ccc(S(=O)(=O)N[C@H]4CC[C@H](CN5CCN(c6ccc(C7CCC(=O)NC7=O)cc6F)CC5)CC4)cc3F)ncc2C(F)(F)F)C1 (stereo partly shown)  remaining binding (CDK5; binding; competition with immobilised ligand; 1 µM): 59%
CC#CC(=O)N1CCC[C@H]1c1nc(-c2ccc(C(=O)Nc3ccccn3)cc2)c2c(N)nccn12  inhibition (CDK5; enzyme activity; inhibitor; 1 µM): 0%
